Assays:
[1] = organism: Homo sapiens; assay: Selectivity ratio of Ki for human MT2 receptor to Ki for human MT1 receptor
[2] = biological target: T1, Melatonin receptor type 1A (Homo sapiens, UniProt P48039); assay: Agonist activity at human MT1 receptor expressed in CHO cells by [35S]GTPgamma binding assay; type: functional, cell-based
[3] = biological target: T2, Melatonin receptor type 1B (Homo sapiens, UniProt P49286); assay: Agonist activity at human MT2 receptor expressed in CHO cells by [35S]GTPgamma binding assay; type: functional, cell-based
T2 sequence (P49286 whole entry): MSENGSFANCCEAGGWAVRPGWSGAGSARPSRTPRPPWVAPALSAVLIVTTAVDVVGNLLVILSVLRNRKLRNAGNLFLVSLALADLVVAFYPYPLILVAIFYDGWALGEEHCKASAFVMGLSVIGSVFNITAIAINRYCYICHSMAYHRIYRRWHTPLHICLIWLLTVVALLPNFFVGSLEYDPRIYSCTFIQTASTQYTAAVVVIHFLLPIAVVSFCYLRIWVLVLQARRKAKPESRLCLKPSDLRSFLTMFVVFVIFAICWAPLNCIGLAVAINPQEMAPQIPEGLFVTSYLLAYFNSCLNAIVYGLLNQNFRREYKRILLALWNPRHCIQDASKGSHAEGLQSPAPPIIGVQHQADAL

[4] = biological target: T2, Melatonin receptor type 1B; assay: Displacement of 2-[125I]iodomelatonin from human MT2 receptor expressed in CHO cells; type: cell-based
Procedure, shortened: (§1)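 Membranes from CHO cells stably expressing human MT1 or MT2, grown in DMEM with 10% fetal calf serum, homogenized in Tris/EDTA and pelleted at 95,000g. Incubated with 20 pM 2-[125I]-iodomelatonin and test drug in 50 mM Tris/HCl pH 7.4, 5 mM MgCl2, 120 min at 37 °C. Stopped by filtration onto PEI-soaked GF/B filters. Ki = IC50/(1+[L]/KD) from seven-concentration curves.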

[5] = biological target: T1, Melatonin receptor type 1A; assay: Displacement of 2-[125I]iodomelatonin from human MT1 receptor expressed in CHO cells; type: cell-based; procedure, shortened: as §1

T1 sequence (P48039 whole entry): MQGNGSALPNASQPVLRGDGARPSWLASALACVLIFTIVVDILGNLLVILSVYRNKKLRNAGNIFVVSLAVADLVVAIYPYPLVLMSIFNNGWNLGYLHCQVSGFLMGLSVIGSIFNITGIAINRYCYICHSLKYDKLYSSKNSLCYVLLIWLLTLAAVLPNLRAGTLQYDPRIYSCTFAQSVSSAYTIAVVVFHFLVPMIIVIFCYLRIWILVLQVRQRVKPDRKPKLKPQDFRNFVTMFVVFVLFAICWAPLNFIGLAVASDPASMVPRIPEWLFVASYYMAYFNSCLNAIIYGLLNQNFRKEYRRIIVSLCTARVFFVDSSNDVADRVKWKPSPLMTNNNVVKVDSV

Row | Compound | Ratio Ki [1] | EC50 [2] [nM] | EC50 [3] [nM] | Ki [4] [nM] | Ki [5] [nM]
1 | CC(=O)NCCc1cccc2ccc(OCCCCOc3ccc4cccc(CCNC(C)=O)c4c3)cc12 | 120 | 73 | 405 | – | –
2 | COC(=O)C(C)c1ccc2cc(OCCCCOc3ccc4cccc(CCNC(C)=O)c4c3)ccc2c1 (centres undefined) | 11 | 21.7 | 88 | 4.22 | 0.37
3 | CC(=O)NCCc1cccc2ccc(-c3ccc4cccc(CCNC(C)=O)c4c3)cc12 | 70 | – | – | – | –
4 | CC(=O)NCCc1cccc2ccc(OCCCCOc3ccc4cccc(CCNC(=O)C5CC5)c4c3)cc12 | 10 | 9.1 | – | 11.1 | 1.07
5 | COC(=O)Cc1cccc2ccc(OCCCCOc3ccc4cccc(CCNC(C)=O)c4c3)cc12 | 26 | 2.89 | – | 1.84 | 0.07
6 | CC(=O)NCCc1cccc2ccc(OCCCCOc3ccc4c(c3)C(CCNC(C)=O)CCC4)cc12 (centres undefined) | 26 | 7.75 | – | 6.79 | 0.26
7 | CC(=O)NCCc1cccc2ccc(OCCCCOc3ccc4cc(C(C)C(=O)O)ccc4c3)cc12 (centres undefined) | 39 | 22 | 161 | 59.1 | 1.51
8 | C=CCC(=O)NCCc1cccc2ccc(OCCCCOc3ccc4cccc(CCNC(C)=O)c4c3)cc12 | 11 | 12 | – | 8.45 | 0.79
9 | CC(=O)NCCc1cccc2ccc(OCCCCOc3ccc4cccc(CCNC(=O)c5ccco5)c4c3)cc12 | 18 | 11.2 | – | 11.8 | 0.64
10 | CC(=O)NCCc1cccc2ccc(OCCCCOc3ccc4occ(CCNC(C)=O)c4c3)cc12 | 10 | 2.49 | – | 13.9 | 1.38
11 | O=C(NCCc1cccc2ccc(OCCCCOc3ccc4cccc(CCNC(=O)C5CC5)c4c3)cc12)C1CC1 | 13 | – | 134 | 13.6 | 1.01
12 | CC(=O)NCCc1cccc2ccc(OCCCCOc3ccc(-c4ccc(C(=O)O)cc4)cc3)cc12 | 93 | 26.1 | – | 51.3 | 0.55
13 | CC(=O)NCCc1cccc2ccc(OCCCCOc3ccc(-c4ccc(CO)cc4)cc3)cc12 | 72 | 2.37 | 26 | 6.53 | 0.09
14 | COC(=O)c1ccc(-c2ccc(OCCCCOc3ccc4cccc(CCNC(C)=O)c4c3)cc2)cc1 | 8 | 46.2 | – | 19.1 | 2.37
15 | O=C(NCCCc1ccc2nc(CCCCc3ccccc3)oc2c1)C1CC1 | 35 | – | – | – | –
16 | CC(=O)NCCc1cccc2ccc(OCCCCOc3ccc4cccc(CC(=O)O)c4c3)cc12 | 5 | 3.14 | – | 45.8 | 9.1
17 | CC(=O)NCCc1cccc2ccc(OCCCCOc3ccc4[nH]cc(CCNC(C)=O)c4c3)cc12 | 21 | 2.38 | – | 84.3 | 4.04
18 | C=CCC(=O)NCCc1cccc2ccc(OCCCCOc3ccc4cccc(CCNC(=O)CC=C)c4c3)cc12 | 12 | 16.1 | 40.2 | 10.9 | 0.92
19 | CC(=O)NCCc1cccc2ccc(OCCCCOc3ccc4scc(CCNC(C)=O)c4c3)cc12 | 5 | 1.94 | 20.6 | 16.9 | 3.47
